Source: PubChem (several laboratories)
TDP2 absorb – TDP2 (human) inhibition, absorbance primary screen; O95551; recombinant TDP2, T5PNP hydrolysis, p-nitrophenol absorbance 415 nm; inhibition, % at 12.8 µM; 0.34% of 370,000 active; AID 720702;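 active = inhibition above the mean of all tested compounds plus 3 SD, set per campaign, cut at about 25% in these data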;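 also: 0% = DMSO with enzyme and 100% = buffer with substrate but no TDP2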
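Test system: Human TDP2 enzyme | Reagent: 5 mM T5PNP | Compound dosing: 12.8 µM single point, 1% DMSO | Incubation: Enzyme reaction with compound for 2 h at 37 °C | Technique: p-Nitrophenol epi absorbance | Read-out: % inhibition relative to enzyme-containing and enzyme-free wells | Benchmarks: High control without enzyme, low control DMSO plus TDP2 | Replicates: Singlicate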
Apaf1 inhib – inhibitors of human Apaf-1 apoptosome; O14727; reconstituted apoptosome caspase-3 activity, DEVD-Rh110 fluorescence; inhibition, % at 20 µM; 0.71% of 330,000 active; active = inhibition of at least 40% at 20 µM;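 also: plate controls were DMSO wells for no effect and DEVD-CHO caspase inhibitor wells for full effect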
Target sequence (O14727 whole entry, looked up): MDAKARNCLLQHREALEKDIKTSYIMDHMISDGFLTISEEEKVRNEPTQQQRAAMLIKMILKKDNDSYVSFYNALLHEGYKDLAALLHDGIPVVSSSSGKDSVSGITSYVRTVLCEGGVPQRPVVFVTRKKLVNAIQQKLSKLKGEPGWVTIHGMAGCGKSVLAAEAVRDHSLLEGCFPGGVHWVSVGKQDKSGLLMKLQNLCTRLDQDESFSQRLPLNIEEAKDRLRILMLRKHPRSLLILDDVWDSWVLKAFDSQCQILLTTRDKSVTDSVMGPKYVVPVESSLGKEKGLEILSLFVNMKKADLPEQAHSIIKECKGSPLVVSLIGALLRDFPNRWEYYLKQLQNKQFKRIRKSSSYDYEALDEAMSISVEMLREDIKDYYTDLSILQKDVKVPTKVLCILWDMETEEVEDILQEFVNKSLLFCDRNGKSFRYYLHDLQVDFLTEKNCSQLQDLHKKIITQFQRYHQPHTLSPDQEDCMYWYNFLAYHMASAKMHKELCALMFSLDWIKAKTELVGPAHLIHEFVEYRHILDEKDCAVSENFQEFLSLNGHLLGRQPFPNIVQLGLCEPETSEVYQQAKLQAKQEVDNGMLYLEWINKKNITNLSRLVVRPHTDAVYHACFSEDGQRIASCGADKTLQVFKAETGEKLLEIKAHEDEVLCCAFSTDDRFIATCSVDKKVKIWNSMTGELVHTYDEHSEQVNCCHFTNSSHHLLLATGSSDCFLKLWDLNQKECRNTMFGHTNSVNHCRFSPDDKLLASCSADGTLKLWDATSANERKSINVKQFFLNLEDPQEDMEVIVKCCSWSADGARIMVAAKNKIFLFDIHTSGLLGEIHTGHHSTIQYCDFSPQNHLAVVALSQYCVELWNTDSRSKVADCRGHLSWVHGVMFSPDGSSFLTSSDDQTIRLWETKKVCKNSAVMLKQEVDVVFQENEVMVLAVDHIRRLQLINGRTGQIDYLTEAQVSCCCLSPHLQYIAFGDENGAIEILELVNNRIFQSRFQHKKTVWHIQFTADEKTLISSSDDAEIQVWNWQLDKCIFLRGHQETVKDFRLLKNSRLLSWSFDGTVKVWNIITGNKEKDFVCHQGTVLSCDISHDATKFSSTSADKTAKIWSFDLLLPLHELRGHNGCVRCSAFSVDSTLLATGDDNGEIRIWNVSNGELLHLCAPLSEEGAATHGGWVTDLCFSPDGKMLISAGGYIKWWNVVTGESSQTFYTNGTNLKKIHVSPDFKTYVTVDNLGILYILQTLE
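Assay system – apoptosome proteins · Medium – Hepes buffer, pH 7.5 · Also added – cytochrome c with DEVD-Rh110 · Timing – 30 min compound preincubation, 50 min activation, room temperature · Detection – Rh110 fluorescence, excitation 480 nm, emission 540 nm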
PAFAH2 inh – inhibitors of human PAFAH2; recombinant PAFAH2, FP-rhodamine activity probe, fluorescence polarization; inhibition, % at 3.39 µM; 0.99% of 340,000 active;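 active = inhibition above the mean over all tested compounds plus 3 SD, cut at about 30% in these data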;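 also: inhibitors block probe labeling of enzyme so polarization drops; 0% = enzyme with DMSO and 100% = wells lacking PAFAH2 protein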
PAFAH1B3 FP inh – PAFAH1B3 (human) inhibition | Q15102 | recombinant PAFAH1B3, FP-rhodamine probe, fluorescence polarization | inhibition, % at 3.39 µM | 0.28% of 340,000 active | AID 492972;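 active = inhibition above the screen-wide average of all tested compounds plus 3 SD, cut at about 25% in these data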;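 also: 0% = enzyme with DMSO only and 100% = wells lacking PAFAH1B3 protein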
PAFAH1B2 FP inh – blocks human PAF acetylhydrolase 1b catalytic subunit 2. recombinant PAFAH1B2, FP-rhodamine activity probe, fluorescence polarization. P68402. inhibition, % at 3.39 µM. 1.2% of 340,000 active. AID 492953;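 active = inhibition above the mean of all tested compounds plus 3 SD, cut at about 24% in these data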;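 also: 0% = enzyme with DMSO and 100% = wells lacking PAFAH1B2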
PAFAH2 FP conf – PAFAH2 (human) inhibition, confirmed; inhibition, % at 3.39 µM; recombinant PAFAH2, FP-rhodamine activity probe, fluorescence polarization; 65% of 2,300 active; AID 493030; shares compounds with PAFAH2 inh;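 active = mean inhibition over three repeats above a set limit taken from the earlier primary screen, cut at about 30% in these data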;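 also: inhibitor blocks binding of rhodamine activity probe so polarization falls; 0% = enzyme with DMSO and 100% = wells lacking PAFAH2 protein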
TDP2 confirm – confirmation of human TDP2 inhibitors; shares compounds with TDP2 absorb; recombinant human TDP2, absorbance read-out; inhibition, % at 12.8 µM; 22% of 1,100 active; in the data active = inhibition above about 25%;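 also: 0% = vehicle with enzyme and 100% = no enzyme buffer only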
Active calls of the source: *. A selection: hits, their analogues and other compounds. The true share with any hit is near 2.3%.

What do the screens show for `C[n+]1c(-c2ccccc2)cc2c(=Cc3ccccc3)c3ccccc3n21`?
TDP2 absorb: 36*; PAFAH2 inh: 59*; PAFAH1B3 FP inh: 20; PAFAH1B2 FP inh: -5; PAFAH2 FP conf: 15; TDP2 confirm: 47*

How did COc1ccc(Cn2c(N)c(S(=O)(=O)c3cccs3)c3nc4ccccc4nc32)cc1 do in these assays?
TDP2 absorb: 1; Apaf1 inhib: -8; PAFAH2 inh: -9; PAFAH1B3 FP inh: 1; PAFAH1B2 FP inh: 1

What do the screens show for `O=C(COC(=O)/C=C/c1cccs1)Nc1ccccc1Cl`?
TDP2 absorb: -3; Apaf1 inhib: 0; PAFAH2 inh: 58*; PAFAH1B3 FP inh: 5; PAFAH1B2 FP inh: -5; PAFAH2 FP conf: 36*

How did CN(C)c1ccc(NC(=O)COC(=O)c2ccc3c(c2)OCO3)cc1 do in these assays?
TDP2 absorb: 7; Apaf1 inhib: 4; PAFAH2 inh: 32*; PAFAH1B3 FP inh: -1; PAFAH1B2 FP inh: -2; PAFAH2 FP conf: 27

What do the screens show for `CC1CCCC(NC(=O)COC(=O)c2cccnc2Cl)C1C` (stereo unspecified)?
TDP2 absorb: -6; Apaf1 inhib: -14; PAFAH2 inh: 67*; PAFAH1B3 FP inh: 3; PAFAH1B2 FP inh: 6; PAFAH2 FP conf: 51*

What do the screens show for `COc1ccc(-c2cc(-c3nnc(SCC(=O)Nc4ccc(OCc5ccccc5)cc4)n3N)[nH]n2)cc1`?
TDP2 absorb: 2

How did CC(=O)c1ccc(N2CCN(C(=O)c3ccc4c(=O)[nH]c5c(C(=O)NC6CCCC6)sc(=S)n5c4c3)CC2)cc1 do in these assays?
TDP2 absorb: 4

What do the screens show for `Cc1ccc(NC(=O)OC2CC3CC2[C@H]2CCCCN2[C@H]3Cc2ccccc2)cc1` (stereo partly specified)?
TDP2 absorb: 8

What do the screens show for `NC(=Nc1cccc(F)c1)NC(=O)OCc1ccccc1`?
TDP2 absorb: -1

How did CCOC(=O)[C@]12CCCC3=C1N(CCC3)C(=O)[C@@H](CC(=O)NCCC(C)C)C2 do in these assays?
TDP2 absorb: 0

What do the screens show for `CC(NC(=O)COC(=O)c1ccc2ccccc2n1)C1CC2CCC1C2` (stereo unspecified)?
TDP2 absorb: -10; Apaf1 inhib: 5; PAFAH2 inh: 5; PAFAH1B3 FP inh: 9; PAFAH1B2 FP inh: -1

What do the screens show for `Clc1ccc(C2Nc3cccc4cccc(c34)N2)c(Cl)c1`?
TDP2 absorb: 4; PAFAH2 inh: 5; PAFAH1B3 FP inh: 11; PAFAH1B2 FP inh: 9

What do the screens show for `CCOC(=O)c1nnn(-c2nonc2-n2cccc2)c1CCl`?
TDP2 absorb: -1; Apaf1 inhib: -7; PAFAH2 inh: 31*; PAFAH1B3 FP inh: 5; PAFAH1B2 FP inh: 1; PAFAH2 FP conf: 44*

What do the screens show for `COc1cc2c(cc1NC(=O)CSc1nnc(-c3ccccc3F)n1-c1ccc(C)cc1)oc1ccccc12`?
TDP2 absorb: -3

How did CN(C)c1ccc(-c2nc3ncc(Cl)cc3[nH]2)cc1 do in these assays?
TDP2 absorb: -1

Results for O=C(c1ccccc1)N1CCC(Oc2cccnc2)CC1 ?
TDP2 absorb: 5

How did COc1cccc(NC(=O)COC(=O)c2ccc3c(c2)OCO3)c1 do in these assays?
TDP2 absorb: 9; Apaf1 inhib: -2; PAFAH2 inh: 83*; PAFAH1B3 FP inh: -1; PAFAH1B2 FP inh: 2; PAFAH2 FP conf: 73*

How did COC(=O)[C@]12C[C@H](CC(=O)NCCCN3CCCC3=O)C(=O)N(CCc3ccc(OC)c(OC)c3)C1=C[C@H](C(C)(C)C)O[C@@H]2C do in these assays?
TDP2 absorb: -4

How did O=C(CN1CCc2onc(-c3cccc(-n4cc(CO)nn4)c3)c2C1=O)N1CCOCC1 do in these assays?
TDP2 absorb: -1

What do the screens show for `O=C(COC(=O)c1ccccc1SCC(=O)N1CCCC1)NC1CCCCC1`?
TDP2 absorb: 26*; Apaf1 inhib: -1; PAFAH2 inh: 83*; PAFAH1B3 FP inh: 4; PAFAH1B2 FP inh: 2; PAFAH2 FP conf: 73*; TDP2 confirm: 4

Results for O=c1oc(-c2ccccc2F)nc2c1cnn2-c1ccccc1 ?
TDP2 absorb: 14; Apaf1 inhib: 3; PAFAH2 inh: 74*; PAFAH1B3 FP inh: 8; PAFAH1B2 FP inh: 4; PAFAH2 FP conf: 45*

How did CCOc1ccc(-n2c(SCC(=O)Nc3ccc(S(=O)(=O)Nc4cc(C)nc(C)n4)cc3)nnc2-c2ccco2)cc1 do in these assays?
TDP2 absorb: -11

What do the screens show for `CCOCCCNC(=O)C1CCN(S(=O)(=O)c2cc3c(cc2Br)CCN3C(=O)CC)CC1`?
TDP2 absorb: -10

How did O=C(COC(=O)c1cc(Br)ccc1Cl)NC1CCCC1 do in these assays?
TDP2 absorb: -10; Apaf1 inhib: -18; PAFAH2 inh: 34*; PAFAH1B3 FP inh: -1; PAFAH1B2 FP inh: 0; PAFAH2 FP conf: 30*

What do the screens show for `Cc1ccc(S(=O)(=O)ON2C(=O)c3cccc4cccc(c34)C2=O)cc1`?
TDP2 absorb: -7; Apaf1 inhib: 17; PAFAH2 inh: 30*; PAFAH1B3 FP inh: 17; PAFAH1B2 FP inh: 3; PAFAH2 FP conf: 26

Results for Nc1cc(C(=O)OCC(=O)NCCNC(=O)COC(=O)c2ccc(Cl)c(N)c2)ccc1Cl ?
TDP2 absorb: 4; Apaf1 inhib: -9; PAFAH2 inh: 2; PAFAH1B3 FP inh: -3; PAFAH1B2 FP inh: 7

How did COc1ccc(OC)c(CCNC(=O)CN2C(=O)CCSc3ccccc32)c1 do in these assays?
TDP2 absorb: 26*; Apaf1 inhib: 0; PAFAH2 inh: 36*; PAFAH1B3 FP inh: 17; PAFAH1B2 FP inh: 16; PAFAH2 FP conf: -7; TDP2 confirm: 2

What do the screens show for `Cc1ccc2[nH]c(O)c(N=Nc3nc4ccccc4s3)c2c1`?
TDP2 absorb: 25*; Apaf1 inhib: 14; PAFAH2 inh: 55*; PAFAH1B3 FP inh: -2; PAFAH1B2 FP inh: 5; PAFAH2 FP conf: 36*; TDP2 confirm: -18

What do the screens show for `CCCCN1C(=N)N([C@@H](CCC)CN2CCC[C@H]2CN2C(N)=NC[C@@H]2Cc2ccccc2)C[C@H]1[C@H](C)CC`?
TDP2 absorb: -5; Apaf1 inhib: 34; PAFAH2 inh: -7; PAFAH1B3 FP inh: -2; PAFAH1B2 FP inh: -4

What do the screens show for `Cc1ccc(OCc2nc(C#N)c(NCCCn3ccnc3)o2)cc1`?
TDP2 absorb: -1; Apaf1 inhib: -6; PAFAH2 inh: -6; PAFAH1B3 FP inh: -5; PAFAH1B2 FP inh: 0

Results for CCC(C)c1ccccc1NC(=O)COC(=O)C1=COCCO1 (stereo unspecified) ?
TDP2 absorb: -3; Apaf1 inhib: -2; PAFAH2 inh: 62*; PAFAH1B3 FP inh: 11; PAFAH1B2 FP inh: 5; PAFAH2 FP conf: 48*

How did Cc1ccc(Cl)cc1NC(=O)COC(=O)c1ccc(N2CCCC2)c([N+](=O)[O-])c1 do in these assays?
TDP2 absorb: -9; Apaf1 inhib: 2

How did CCOP(=O)(OCC)c1ccc2c(c1)C(=O)c1ccccc1-2 do in these assays?
TDP2 absorb: 4
